Assay results gathered from unrelated publications.
Compare with care: the assays were run in different laboratories.
CREBBP bromodomain: CREB-binding protein, bromodomain (CREBBP, Homo sapiens, UniProt Q92793)
Rock2: Rho-associated protein kinase 2 (Rock2, Rattus norvegicus, UniProt Q62868)
PTGS2: Prostaglandin G/H synthase 2 (PTGS2, Homo sapiens, UniProt P35354)
DYRK3: Dual specificity tyrosine-phosphorylation-regulated kinase 3 (DYRK3, Homo sapiens, UniProt O43781)
BRWD1 BD2: Bromodomain and WD repeat-containing protein 1, BD2 (BRWD1, Homo sapiens, UniProt Q9NSI6)
NUAK1: NUAK family SNF1-like kinase 1 (NUAK1, Homo sapiens, UniProt O60285)
DYRK1B: Dual specificity tyrosine-phosphorylation-regulated kinase 1B (DYRK1B, Homo sapiens, UniProt Q9Y463)

Cn1cc(C(=O)Nc2cccc(C(=O)O)c2)ccc1=O
ΔTm (CREBBP bromodomain; thermal stability, DSF; 100 µM): 1.9 °C

Cc1ccc(NC(=O)c2ccc(C)c(C(F)(F)F)c2)cc1C#Cc1nn(C2CCC(O)CC2)c2ncnc(N)c12 (stereo not shown)
remaining signal (Rock2; cell-free assay; 10 µM): 85%

COC(=O)c1ccc(O)cc1
inhibition (PTGS2; enzyme activity, inhibitor; 0.49 µg/mL): 0%

Cc1cc2c(cc1N1C(=O)c3cccc4c(Cl)ccc(c34)C1=O)n(C)c(=O)n2C
ΔTm (Bromodomain testis-specific protein, BD2 (BRDT, Homo sapiens, UniProt Q58F21); thermal stability, DSF; 10 µM): -1 °C

O=C(O)c1ccc2c(c1)nc(Nc1ccccc1)c1ccncc12
remaining activity (DYRK3; enzyme activity, inhibitor, radiometric; 1 µM): 7%

O=c1cc(-c2ccc(O)cc2)oc2cc(O)cc(O)c12
inhibition (PTGS2; enzyme activity, inhibitor; 0.12 µg/mL): 3.07%

C[S+]([O-])c1ccc(-c2nc(-c3ccncc3)c(-c3ccc(F)cc3)[nH]2)cc1 (stereo not shown)
ΔTm (BRWD1 BD2; thermal stability, DSF; 10 µM): 1.32 °C

COc1cccc(Nc2nc3cc(C(=O)O)ccc3c3cnccc23)c1
remaining activity (DYRK3; enzyme activity, inhibitor, radiometric; 1 µM): 2%

NS(=O)(=O)c1ccc(CNc2nc(Nc3cccc(NC(=O)N4CCCC4)c3)ncc2Br)cc1
remaining activity (NUAK1; enzyme activity, inhibitor, radiometric; 1 µM): 11%

O=C(O)c1ccc2c(c1)nc(Nc1ccc(Cl)cc1)c1ncncc12
remaining activity (DYRK1B; enzyme activity, inhibitor, radiometric; 1 µM): 80%

Oc1ccc(-c2nc(-c3ccncc3)c(-c3ccc(F)cc3)[nH]2)cc1
ΔTm (Bromodomain testis-specific protein, BD1 (BRDT, Homo sapiens, UniProt Q58F21); thermal stability, DSF; 10 µM): -0.47 °C

N#Cc1cccc(Nc2nc3cc(C(=O)O)ccc3c3cncnc23)c1
remaining activity (DYRK1B; enzyme activity, inhibitor, radiometric; 1 µM): 87%

COc1cc(/C=C/C(=O)CC(=O)/C=C/c2ccc(O)c(OC)c2)ccc1O
activity vs control (Rock2; enzyme activity, inhibitor; 1 µM): 90%

NS(=O)(=O)c1ccc(Nc2nc(-c3ccc(F)cc3)c3ccccc3n2)cc1
remaining binding (BRWD1 BD2; binding, competition with immobilised ligand; 1 µM): 88%

CN(C)C1CCN(CC#Cc2nn(C3CCCC3)c3nc(NCc4ccccc4)ncc23)C1 (stereo not shown)
inhibition (NUAK1; enzyme activity, inhibitor, FRET; 0.1 µM): 0%

COc1ccc(-c2cc(=O)c3c(O)cc(O[C@@H]4O[C@H](CO)[C@@H](O)[C@H](O)[C@H]4O)cc3o2)cc1O
inhibition (PTGS2; enzyme activity, inhibitor; 0.98 µg/mL): 72.2%

Cn1nnc2ccc(NC(=O)c3cccc(C(=O)O)c3)cc21
ΔTm (CREBBP bromodomain; thermal stability, DSF; 100 µM): 2 °C

O=C(NCCCNc1nc(Nc2cccc(CN3CCOCC3)c2)ncc1C1CC1)C1CCC1
remaining activity (Inhibitor of nuclear factor kappa-B kinase subunit epsilon (IKBKE, Homo sapiens, UniProt Q14164); enzyme activity, inhibitor, radiometric; 1 µM): 4%

N#Cc1cccc(Nc2nc3cc(C(=O)O)ccc3c3cnccc23)c1
remaining activity (DYRK1B; enzyme activity, inhibitor, radiometric; 1 µM): 10%

N=C(N)NCCC[C@H](NC(=O)[C@H](CC(=O)O)NC(=O)[C@H](Cc1c[nH]c2ccccc12)NC(=O)[C@H](CCCNC(=N)N)NC(=O)[C@@H](N)Cc1ccccc1)C(=O)N[C@@H](Cc1ccccc1)C(=O)NCC(=O)O
Emax (Melanocyte-stimulating hormone receptor (Mc1r, Mus musculus, UniProt Q01727); cAMP, agonist; HEK293): 30%

C=C[C@@]1(C)C=C2CC[C@@H]3[C@](C)(CCC[C@@]3(C)C(=O)O)[C@H]2CC1
inhibition (PTGS2; enzyme activity, inhibitor; 15.63 µg/mL): 85.3%

O=C(O)c1ccc2c(c1)nc(NCCc1cccc(Cl)c1)c1ccncc12
remaining activity (DYRK3; enzyme activity, inhibitor, radiometric; 1 µM): 5%

Nc1ncnc2occ(-c3ccc(NC(=O)Nc4cc(C(F)(F)F)ccc4F)cc3)c12
remaining signal (Mitogen-activated protein kinase kinase kinase 15 (MAP3K15, Homo sapiens, UniProt Q6ZN16); cell-free assay, inhibitor; 20 µM): 39%

O=C(O)c1ccc2c(c1)nc(Nc1ccc3ccccc3c1)c1ccncc12
remaining activity (DYRK3; enzyme activity, inhibitor, radiometric; 1 µM): 4%

O=C(O)c1ccc(O)cc1
inhibition (PTGS2; enzyme activity, inhibitor; 3.9 µg/mL): 61.1%

Cc1cnc(Nc2ccc(OCCN3CCCC3)cc2)nc1Nc1cccc(S(=O)(=O)NC(C)(C)C)c1
ΔTm (Transcription intermediary factor 1-beta (TRIM28, Homo sapiens, UniProt Q13263); thermal stability, DSF; 10 µM): 0.08 °C

O=C(O)c1ccc2c(c1)nc(NCCc1ccccc1)c1ncncc12
remaining activity (DYRK1B; enzyme activity, inhibitor, radiometric; 1 µM): 123%

CCN1CCN(Cc2ccc(NC(=O)c3ccc(C)c(Oc4ccnc5[nH]ccc45)c3)cc2C(F)(F)F)CC1
inhibition (Inositol-tetrakisphosphate 1-kinase (Homo sapiens, UniProt Q13572); target engagement in cells, inhibitor, chemoproteomics; Huh-7; 1 µM): -10.6%
